# Results gathered from unrelated publications.
# Lines come from different studies, so protocols differ.
# ULK1: Serine/threonine-protein kinase ULK1 (ULK1, Homo sapiens, UniProt O75385)
# CDKL1: Cyclin-dependent kinase-like 1 (CDKL1, Homo sapiens, UniProt Q00532)
# MAP3K11: Mitogen-activated protein kinase kinase kinase 11 (MAP3K11, Homo sapiens, UniProt Q16584)
SMILES,target,assay,system,setting,endpoint,result
CN(C)C1CCN(CC#Cc2nn(C3CCCC3)c3nc(NCc4ccccc4)ncc23)C1 (stereo not shown),"Interleukin-1 receptor-associated kinase 4 (IRAK4, Homo sapiens, UniProt Q9NWZ3)","enzyme activity, inhibitor, FRET",,10 µM,inhibition,0%
CCN1CCN(Cc2ccc(NC(=O)c3ccc(C)c(Oc4ccnc5[nH]ccc45)c3)cc2C(F)(F)F)CC1,"Eukaryotic elongation factor 2 kinase (EEF2K, Homo sapiens, UniProt O00418)","target engagement in cells, inhibitor, chemoproteomics",A-375,50 nM,inhibition,-13.9%
O=C(NCCCNc1nc(Nc2cccc(CN3CCOCC3)c2)ncc1C1CC1)C1CCC1,ULK1,"enzyme activity, inhibitor, radiometric",,1 µM,remaining activity,9%
CC1(C)NC(=O)c2[nH]c3c(Cl)c(Cl)ccc3c2C1C#N (stereo not shown),CDKL1,"thermal stability, DSF",,10 µM,ΔTm,0 °C
NS(=O)(=O)c1ccc(CNc2ccnc(Nc3cccc(CN4CCOCC4)c3)n2)cc1,ULK1,"enzyme activity, inhibitor, radiometric",,1 µM,remaining activity,92%
Cn1c2c(c3ccc(Cl)c(Cl)c31)C(C#N)C(C)(C)NC2=O (stereo not shown),CDKL1,"thermal stability, DSF",,10 µM,ΔTm,0 °C
CN1CCc2cc(Nc3ncc(C4CC4)c(NCCCNC(=O)C4CCC4)n3)ccc2C1,ULK1,"enzyme activity, inhibitor, radiometric",,1 µM,remaining activity,1%
Cc1cc(NC(=O)c2cccc3cc(-c4cccc5[nH]nc(N)c45)ccc23)ccc1F,"Hepatocyte growth factor receptor (MET, Homo sapiens, UniProt P08581, M1250T)","enzyme activity, inhibitor",,0.1 µM,activity vs control,113%
NS(=O)(=O)c1ccc(CNc2ccnc(Nc3cccc(NC(=O)N4CCCC4)c3)n2)cc1,MAP3K11,"enzyme activity, inhibitor, radiometric",,1 µM,remaining activity,89%
Cn1c2c(c3ccc(Cl)c(Cl)c31)C(C#N)C1(CCNCC1)NC2=O (racemic),CDKL1,"thermal stability, DSF",,10 µM,ΔTm,0.9 °C
Cc1cnc(NC2CCOCC2)nc1-n1cnc(C(=O)NC(CN)c2cc(F)cc(Cl)c2)c1 (stereo not shown),"Hepatocyte growth factor receptor (MET, Homo sapiens, UniProt P08581, Y1230D)","enzyme activity, inhibitor, radiometric",,1 µM,remaining activity,97%
Nc1ncnc2occ(-c3ccc(NC(=O)Nc4cc(C(F)(F)F)ccc4F)cc3)c12,"Myosin-IIIa (MYO3A, Homo sapiens, UniProt Q8NEV4)",cell-free assay,,20 µM,remaining signal,0.05%
NS(=O)(=O)c1ccc(CNc2nc(Nc3cccc(CN4CCOCC4)c3)ncc2C2CC2)cc1,MAP3K11,"enzyme activity, inhibitor, radiometric",,1 µM,remaining activity,68%
Cn1c2c(c3ccc(Cl)c(Cl)c31)C(C#N)C1(CCOCC1)NC2=O (stereo not shown),CDKL1,"thermal stability, DSF",,10 µM,ΔTm,-0.1 °C
O=S1(=O)O[C@@H]2[C@H](O)[C@@H](O)[C@H](O)[C@@H](CO)[C@@H]2O1,"Lysosomal alpha-glucosidase (GAA, Homo sapiens, UniProt P10253)","enzyme activity, inhibitor",,pH 4.8,kinact/KI,1070 M⁻¹ s⁻¹
Cn1c2c(Cl)c(Cl)ccc2c2cc[nH]c(=O)c21,"TRAF2 and NCK-interacting protein kinase (TNIK, Homo sapiens, UniProt Q9UKE5)","thermal stability, DSF",,10 µM,ΔTm,0.7 °C
Cc1ccc(NC(=O)c2ccc(C)c(C(F)(F)F)c2)cc1C#Cc1nn(C2CCC(O)CC2)c2ncnc(N)c12 (stereo not shown),"Hepatocyte growth factor receptor (MET, Homo sapiens, UniProt P08581, D1228N)",cell-free assay,,10 µM,remaining signal,103%
Cc1nn(CC(F)(F)F)cc1Nc1ncc(Br)c(NCCc2cnc[nH]2)n1,ULK1,"enzyme activity, inhibitor, radiometric",,1 µM,remaining activity,20%
Cn1c2c(c3ccccc31)C(C#N)C(C)(C)NC2=O (stereo not shown),CDKL1,"thermal stability, DSF",,10 µM,ΔTm,-0.1 °C
